Here are results for 47 molecules from ChEMBL document CHEMBL1126557, “Novel antiasthmatic agents with dual activities of thromboxane A2 synthetase inhibition and bronchodilation. 2. 4-(3-Pyridyl)-1(2H)-phthalazinones” (J Med Chem, 1993).

For the first experiment, the species on record is Cavia porcellus. Description: In vitro bronchodilatory activity in guinea pig isolated tracheal strips. The format is functional. As to conditions: Trachea.
Usually IC50 stands for the concentration needed to halve the response being measured. For `CC(C)Cn1nc(-c2cncs2)c2ccccc2c1=O`, inhibition was half-maximal at 2.4 µM (IC50).
`O=c1c2ccccc2c(-c2cccnc2)nn1Cc1ccccc1` showed an IC50 of 2.45 µM.
The same measure, in the same setting: next, `COCCn1nc(-c2cccnc2)c2ccccc2c1=O`: 9.33 µM.
Same read-out and setting: next, `O=C(O)c1ccc(Cn2nc(-c3cccnc3)c3ccccc3c2=O)cc1`: 17 µM.
As to `CCn1nc(-c2cncnc2)c2ccccc2c1=O`, the concentration for half-maximal inhibition (IC50) is 9.55 µM.
The same measure, in the same setting: the result for `O=c1c2ccccc2c(-c2cccnc2)nn1CCSc1ccccc1` reads 9.12 µM; that for `O=C(c1cccs1)n1nc(-c2cccnc2)c2ccccc2c1=O`, 12.3 µM.
On the same count and under the same terms, the result for `CCCn1nc(-c2cccnc2)c2ccccc2c1=O` reads 3.16 µM; that for `CC(=O)OCCn1nc(-c2cccnc2)c2ccccc2c1=O`, 9.77 µM; that for `O=c1c2ccccc2c(-c2cccnc2)nn1CCSC1=NCCS1`, 10.5 µM.
On the same count and under the same terms, next, `O=c1c2ccccc2c(-c2cccnc2)nn1CCSc1ncccn1`: 11 µM; `O=C(O)CCCn1nc(-c2cccnc2)c2ccccc2c1=O`: over 100 µM.
Molecule `COC(=O)c1ccc(Cn2nc(-c3cccnc3)c3ccccc3c2=O)cc1` gave an IC50 of 5.89 µM.
Still for that read-out and setting: the result for `O=c1c2ccccc2c(-c2cccnc2)nn1CCn1cnnn1` reads 24 µM; that for `CCOC(=O)Cn1nc(-c2cccnc2)c2ccccc2c1=O`, 43.7 µM; that for `CC(=O)Cn1nc(-c2cccnc2)c2ccccc2c1=O`, 40.7 µM.
Still for that read-out and setting: the result for `CCn1nc(-n2ccnc2)c2ccccc2c1=O` reads 5.37 µM; that for `O=c1c2ccccc2c(-c2cccnc2)nn1C1CCCC1`, 2.75 µM; that for `O=c1c2ccccc2c(-c2cccnc2)nn1S(=O)(=O)c1ccccc1`, 14.8 µM.
Same read-out and setting: the result for `O=c1c2ccccc2c(-c2cccnc2)nn1CCO` reads 4.57 µM; that for `Oc1nnc(-c2cncs2)c2ccccc12`, 1.2 µM.
Consider `CCn1nc(-c2nccs2)c2ccccc2c1=O`, for which the half-maximal inhibitory concentration (IC50) was 3.16 µM.
In the case of `CC(C)n1nc(-c2cccnc2)c2ccccc2c1=O`, the concentration for half-maximal inhibition (IC50) was 3.09 µM.
Turning to `CC(C)=CCn1nc(-c2cccnc2)c2ccccc2c1=O`, inhibition was half-maximal at 1.38 µM (IC50).
In the case of `Oc1nnc(-n2cncn2)c2ccccc12`, the concentration for half-maximal inhibition (IC50) is 16.6 µM.
Regarding `CC(C)n1nc(-c2cncs2)c2ccccc2c1=O`, the midpoint of inhibition, the IC50, lay at 3.39 µM.
The same measure, in the same setting: next, `NCCn1nc(-c2cccnc2)c2ccccc2c1=O`: over 100 µM; `CCn1nc(-c2cnccn2)c2ccccc2c1=O`: 11 µM.
Regarding `CCCCCCCCn1nc(-c2cccnc2)c2ccccc2c1=O`, the half-maximal inhibitory concentration (IC50) is 21.9 µM.
As for `Cn1nc(-c2cccnc2)c2ccccc2c1=O`, the 50% inhibitory concentration (IC50) was 11.5 µM.
Still for that read-out and setting: next, `O=C1c2ccccc2C(=O)N1CCn1nc(-c2cccnc2)c2ccccc2c1=O`: 21.9 µM.
As to `Oc1nnc(-c2nccs2)c2ccccc12`, the IC50 is 4.57 µM.
`O=c1c2ccccc2c(-c2cccnc2)nn1CC1CCCCC1`: the IC50 was 0.209 µM.
On the same count and under the same terms, next, `CCn1nc(-n2cncn2)c2ccccc2c1=O`: 15.8 µM; `O=c1c2ccccc2c(-c2cccnc2)nn1Cc1cccc(Cl)c1`: 4.17 µM; `Oc1nnc(-n2ccnc2)c2ccccc12`: 8.32 µM.
Still for that read-out and setting: the result for `C=CCn1nc(-c2cccnc2)c2ccccc2c1=O` reads 2.14 µM.
For the molecule `O=c1c2ccccc2c(-c2cccnc2)nn1CCCCSc1ncccn1`, inhibition was half-maximal at 6.17 µM (IC50).
Still for that read-out and setting: next, `CCOC(=O)CCCn1nc(-c2cccnc2)c2ccccc2c1=O`: 10 µM; `O=C(O)Cn1nc(-c2cccnc2)c2ccccc2c1=O`: over 100 µM.
`CCn1nc(-c2cncs2)c2ccccc2c1=O`: the half-inhibitory concentration (IC50) is 0.562 µM.
In turn, `O=C(O)/C=C/c1ccc(Cn2ccnc2)cc1` [OZAGREL] had a half-inhibitory concentration (IC50) of over 1000 µM.
With `Oc1nnc(-c2cccnc2)c2ccccc12`, it took 10.2 µM to reach half-maximal inhibition (IC50).
With `CCCCn1nc(-c2cccnc2)c2ccccc2c1=O`, the midpoint of inhibition, the IC50, lay at 2.29 µM.
`CC(C)NC(=O)CCCn1nc(-c2cccnc2)c2ccccc2c1=O` showed a half-maximal inhibitory concentration (IC50) of 64.6 µM.
The same measure, in the same setting: next, `O=c1c2ccccc2c(-c2cccnc2)nn1CCNS(=O)(=O)c1ccccc1`: 26.3 µM.

The next experiment deals with Cavia porcellus. Description: In vivo inhibitory effect on airway constriction induced by histamine 2-5 micro g/kg iv at 1 min after 10 mg/kg iv dose of compound. In kind it is functional.
Details: not given
Put shortly:
(§1)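 Male Dunkin-Hartley guinea pigs anesthetized with pentobarbital 35 mg/kg ip, jugular vein and trachea cannulated, ventilated at 10 mL/kg, 60 strokes/min. Insufflation pressure recorded. Histamine 2–5 μg/kg iv repeated every 10 min until a reproducible control response. Compound 10 mg/kg iv 1 min before the next challenge.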
The term inhibition in vivo denotes how much of the control response was suppressed. A lower inhibition in vivo goes with a response near the control. As to `O=c1c2ccccc2c(-c2cccnc2)nn1CCn1ccnc1`, at 10 mg/kg the inhibition in vivo was 97%.
Same read-out and setting: next, `C=CCn1nc(-c2cccnc2)c2ccccc2c1=O`: 100%; `O=C(O)/C=C/c1ccc(Cn2ccnc2)cc1` [OZAGREL]: 0%.

A further experiment relates to Cavia porcellus. Description: In vivo inhibitory effect on airway constriction induced by histamine 2-5 ug/kg iv at 1 min after 10 mg/kg iv dose of compound. In kind it is functional.
Details: not given
Put shortly: as §1
As for `Cn1nc(-c2cccnc2)c2ccccc2c1=O`, testing at 10 mg/kg gave an inhibition in vivo of 97%.

The subject of another experiment is Rattus norvegicus. Description: Tested ex vivo against serum TXB2 production at 1 hr after oral dose of 3 mg/kg of drug to rat. The format is functional.
Details: not given
Put shortly:
(§2)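 Male SD rats (240–260 g), fasted 20 h, dosed orally with compound in 0.5% carboxymethylcellulose or vehicle alone. At 1 h, ether anesthesia and 2 mL cardiac blood taken and clotted at 37 °C for 90 min.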
For the molecule `O=C(O)/C=C/c1ccc(Cn2ccnc2)cc1` [OZAGREL], the inhibition in vivo at 3 mg/kg is 86%.

The next experiment concerns Rattus norvegicus. Nature of the experiment: Tested ex vivo against serum TXB2 production at 1 hr after oral dose of 30 mg/kg of drug to rat. In kind it is functional.
Details: not given
Put shortly:
as §2
As to `O=C(O)/C=C/c1ccc(Cn2ccnc2)cc1` [OZAGREL], at 30 mg/kg the inhibition in vivo was 92%.

The next experiment deals with T1, Thromboxane-A synthase (Rattus norvegicus) (UniProt P49430).
T1 sequence (whole entry): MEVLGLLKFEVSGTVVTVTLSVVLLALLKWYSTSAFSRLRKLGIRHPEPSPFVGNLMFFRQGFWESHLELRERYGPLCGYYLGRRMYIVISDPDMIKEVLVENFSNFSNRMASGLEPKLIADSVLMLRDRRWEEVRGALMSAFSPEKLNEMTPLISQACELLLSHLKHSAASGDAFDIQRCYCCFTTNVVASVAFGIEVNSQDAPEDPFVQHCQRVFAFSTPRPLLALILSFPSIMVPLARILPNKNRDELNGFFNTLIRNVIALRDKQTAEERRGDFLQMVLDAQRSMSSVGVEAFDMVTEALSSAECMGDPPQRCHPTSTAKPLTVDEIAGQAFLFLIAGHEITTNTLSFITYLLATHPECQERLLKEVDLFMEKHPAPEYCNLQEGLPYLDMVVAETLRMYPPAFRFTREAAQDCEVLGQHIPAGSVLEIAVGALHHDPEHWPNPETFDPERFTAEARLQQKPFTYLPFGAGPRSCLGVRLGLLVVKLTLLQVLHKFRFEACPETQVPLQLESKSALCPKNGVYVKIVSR
Description: Tested ex vivo against TXA2 production in rat serum at 1 hr after peroral dose of 30 mg/kg and anesthetized with ether. The format is functional, organism-based. Also on record: dose 30 mg/kg.
Details: not given
Put shortly:
as §2
As a reminder, the inhibition is the drop in the measured response relative to a control, in per cent. A higher inhibition goes with strong suppression. For `O=c1c2ccccc2c(-c2cccnc2)nn1Cc1ccccc1`, the inhibition was found to be 86%.
Still for that read-out and setting: next, `CCCn1nc(-c2cccnc2)c2ccccc2c1=O`: 93%; `O=c1c2ccccc2c(-c2cccnc2)nn1CCn1cnnn1`: 77%.
Still for that read-out and setting: next, `CCOC(=O)Cn1nc(-c2cccnc2)c2ccccc2c1=O`: 0%; `CCn1nc(-n2ccnc2)c2ccccc2c1=O`: 72%.
Same read-out and setting: next, `O=c1c2ccccc2c(-c2cccnc2)nn1C1CCCC1`: 80%; `Oc1nnc(-c2cncs2)c2ccccc12`: 70%.
Regarding `CCn1nc(-c2nccs2)c2ccccc2c1=O`, the inhibition worked out at 5%.
`CC(C)n1nc(-c2cccnc2)c2ccccc2c1=O` yielded an inhibition of 82%.
Regarding `Cn1nc(-c2cccnc2)c2ccccc2c1=O`, the inhibition is 94%.
On to `Oc1nnc(-n2ccnc2)c2ccccc12`, for which the inhibition came to 87%.
`C=CCn1nc(-c2cccnc2)c2ccccc2c1=O` returned an inhibition of 82%.
Take `CCn1nc(-c2cncs2)c2ccccc2c1=O`: the inhibition is 69%.
Regarding `O=C(O)/C=C/c1ccc(Cn2ccnc2)cc1` [OZAGREL], the inhibition is 92%.
Take `Oc1nnc(-c2cccnc2)c2ccccc12`: the inhibition was determined as 78%.
`CCCCn1nc(-c2cccnc2)c2ccccc2c1=O` had an inhibition of 100%.

The next experiment concerns the target T1, Thromboxane-A synthase (Rattus norvegicus). Nature of the experiment: Tested ex vivo against TXA2 production in male SD rats at 1 hr after peroral dose of 30 mg/kg and anesthetized with ether. The format is functional, organism-based. Also noted: dose 30 mg/kg.
Details: not given
In a few lines:
as §2
The molecule `O=c1c2ccccc2c(-c2cccnc2)nn1CCSc1ccccc1` gave an inhibition of 52%.
The same measure, in the same setting: the result for `CC(C)n1nc(-c2cncs2)c2ccccc2c1=O` reads 71%.
Still for that read-out and setting: the result for `Oc1nnc(-c2nccs2)c2ccccc12` reads 23%.

The subject of another experiment is Thromboxane-A synthase (Oryctolagus cuniculus). Description: Tested in vitro against rabbit thromboxane A2 synthetase (TXA2) at 1 uM.
Details: not given
`O=c1c2ccccc2c(-c2cccnc2)nn1Cc1ccccc1` had an inhibition of 97%.
Same read-out and setting: next, `COCCn1nc(-c2cccnc2)c2ccccc2c1=O`: 55%.
In the case of `O=C(O)c1ccc(Cn2nc(-c3cccnc3)c3ccccc3c2=O)cc1`, the inhibition amounted to 64%.
Same read-out and setting: next, `O=c1c2ccccc2c(-c2cccnc2)nn1CCn1ccnc1`: 37%.
Still for that read-out and setting: the result for `CCn1nc(-c2cncnc2)c2ccccc2c1=O` reads 26%; that for `O=C(c1cccs1)n1nc(-c2cccnc2)c2ccccc2c1=O`, 37%; that for `CCCn1nc(-c2cccnc2)c2ccccc2c1=O`, 86%.
Molecule `CC(=O)OCCn1nc(-c2cccnc2)c2ccccc2c1=O` displayed an inhibition of 32%.
Turning to `O=c1c2ccccc2c(-c2cccnc2)nn1CCSc1ncccn1`, the inhibition is 86%.
Same read-out and setting: next, `O=C(O)CCCn1nc(-c2cccnc2)c2ccccc2c1=O`: 73%.
Still for that read-out and setting: next, `COC(=O)c1ccc(Cn2nc(-c3cccnc3)c3ccccc3c2=O)cc1`: 95%; `O=c1c2ccccc2c(-c2cccnc2)nn1CCn1cnnn1`: 43%; `CCOC(=O)Cn1nc(-c2cccnc2)c2ccccc2c1=O`: 28%.
The same measure, in the same setting: the result for `CC(=O)Cn1nc(-c2cccnc2)c2ccccc2c1=O` reads 13%.
`CCn1nc(-n2ccnc2)c2ccccc2c1=O` registered an inhibition of 53%.
For the molecule `O=c1c2ccccc2c(-c2cccnc2)nn1C1CCCC1`, the inhibition was found to be 97%.
The same measure, in the same setting: next, `O=c1c2ccccc2c(-c2cccnc2)nn1S(=O)(=O)c1ccccc1`: 96%; `O=c1c2ccccc2c(-c2cccnc2)nn1CCO`: 69%; `Oc1nnc(-c2cncs2)c2ccccc12`: 38%.
Still for that read-out and setting: the result for `CCn1nc(-c2nccs2)c2ccccc2c1=O` reads 4%; that for `CC(C)n1nc(-c2cccnc2)c2ccccc2c1=O`, 87%; that for `CC(C)=CCn1nc(-c2cccnc2)c2ccccc2c1=O`, 94%.
The same measure, in the same setting: the result for `NCCn1nc(-c2cccnc2)c2ccccc2c1=O` reads 29%; that for `CCn1nc(-c2cnccn2)c2ccccc2c1=O`, 37%.
With `CCCCCCCCn1nc(-c2cccnc2)c2ccccc2c1=O`, the inhibition was 99%.
On the same count and under the same terms, the result for `Cn1nc(-c2cccnc2)c2ccccc2c1=O` reads 63%; that for `O=C1c2ccccc2C(=O)N1CCn1nc(-c2cccnc2)c2ccccc2c1=O`, 87%; that for `O=c1c2ccccc2c(-c2cccnc2)nn1CC1CCCCC1`, 98%.
Still for that read-out and setting: next, `CCn1nc(-n2cncn2)c2ccccc2c1=O`: 0%.
The same measure, in the same setting: the result for `O=c1c2ccccc2c(-c2cccnc2)nn1Cc1cccc(Cl)c1` reads 95%; that for `C=CCn1nc(-c2cccnc2)c2ccccc2c1=O`, 70%; that for `O=c1c2ccccc2c(-c2cccnc2)nn1CCCCSc1ncccn1`, 96%.
`CCOC(=O)CCCn1nc(-c2cccnc2)c2ccccc2c1=O` yielded an inhibition of 95%.
On the same count and under the same terms, the result for `O=C(O)Cn1nc(-c2cccnc2)c2ccccc2c1=O` reads 13%.
The same measure, in the same setting: next, `CCn1nc(-c2cncs2)c2ccccc2c1=O`: 77%.
Same read-out and setting: the result for `Oc1nnc(-c2cccnc2)c2ccccc12` reads 26%.
On to `CCCCn1nc(-c2cccnc2)c2ccccc2c1=O`, for which the inhibition is 91%.
The same measure, in the same setting: the result for `CC(C)NC(=O)CCCn1nc(-c2cccnc2)c2ccccc2c1=O` reads 89%; that for `O=c1c2ccccc2c(-c2cccnc2)nn1CCNS(=O)(=O)c1ccccc1`, 93%.
